Bioassay records deposited in PubChem by The Scripps Research Institute Molecular Screening Center.
PLCg1 inh = inhibitors of human phospholipase C gamma1; purified PLC-gamma1, fluorogenic substrate, fluorescence; inhibition, % at 12.2 µM; 370,000 tested, 0.84% active
Target sequence (P19174 whole entry, looked up): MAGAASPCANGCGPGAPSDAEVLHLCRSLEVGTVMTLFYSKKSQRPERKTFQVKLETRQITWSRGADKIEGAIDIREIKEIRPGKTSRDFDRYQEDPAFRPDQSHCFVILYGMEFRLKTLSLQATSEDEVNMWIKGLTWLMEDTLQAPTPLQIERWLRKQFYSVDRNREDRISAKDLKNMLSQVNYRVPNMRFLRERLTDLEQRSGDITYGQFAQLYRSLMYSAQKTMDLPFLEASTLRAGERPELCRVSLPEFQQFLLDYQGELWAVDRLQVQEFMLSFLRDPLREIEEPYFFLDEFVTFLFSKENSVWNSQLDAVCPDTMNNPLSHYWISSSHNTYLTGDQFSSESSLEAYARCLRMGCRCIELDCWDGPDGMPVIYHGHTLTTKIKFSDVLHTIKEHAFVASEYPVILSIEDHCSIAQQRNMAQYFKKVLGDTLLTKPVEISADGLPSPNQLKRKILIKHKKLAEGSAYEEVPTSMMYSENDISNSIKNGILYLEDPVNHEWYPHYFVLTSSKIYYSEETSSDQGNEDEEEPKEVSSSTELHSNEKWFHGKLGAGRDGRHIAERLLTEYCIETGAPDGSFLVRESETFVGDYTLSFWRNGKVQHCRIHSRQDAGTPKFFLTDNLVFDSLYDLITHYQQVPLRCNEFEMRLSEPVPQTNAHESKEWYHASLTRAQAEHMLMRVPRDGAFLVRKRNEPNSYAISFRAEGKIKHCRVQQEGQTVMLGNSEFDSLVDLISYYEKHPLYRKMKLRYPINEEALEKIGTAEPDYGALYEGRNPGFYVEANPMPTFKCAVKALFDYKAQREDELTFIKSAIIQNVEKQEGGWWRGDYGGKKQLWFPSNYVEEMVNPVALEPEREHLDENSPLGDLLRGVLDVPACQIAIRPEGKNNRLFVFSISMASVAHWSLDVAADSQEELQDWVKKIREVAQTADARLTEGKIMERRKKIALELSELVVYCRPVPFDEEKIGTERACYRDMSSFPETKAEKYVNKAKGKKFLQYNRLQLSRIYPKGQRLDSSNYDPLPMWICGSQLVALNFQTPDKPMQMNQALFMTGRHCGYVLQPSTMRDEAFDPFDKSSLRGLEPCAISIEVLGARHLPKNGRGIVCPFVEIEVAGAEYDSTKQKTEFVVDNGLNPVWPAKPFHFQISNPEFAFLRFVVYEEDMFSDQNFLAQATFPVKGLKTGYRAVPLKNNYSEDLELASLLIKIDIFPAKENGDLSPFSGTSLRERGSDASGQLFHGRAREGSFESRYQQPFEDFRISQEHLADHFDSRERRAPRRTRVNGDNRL
sPLA2-III inh = Blocks human group III sPLA2 activity; inhibition, % at 12.2 µM; AID 743126; 370,000 tested, 0.56% active; Q9NZ20; QFRET BODIPY PC-A2 liposome hydrolysis, fluorescence;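 active = inhibition above mean plus 3 SD of compounds lying within the high and low control bounds, cut at about 19% in these data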;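 also: 0% = median of test compound wells and 100% = no enzyme DMSO wells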
DAGLB inhibitor = diacylglycerol lipase beta (human) inhibition | inhibition, % at 5.17 µM | 340,000 tested, 0.059% active | HEK293T DAGLB membrane lysate, EnzChek fluorogenic substrate | Q8NCG7; in the data active = inhibition above about 34%;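 also: 0% = enzyme with vehicle and 100% = wells lacking enzyme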
PLC-beta3 inh = PLC-beta3 (human) inhibition, primary screen; Q01970; Purified PLC-beta3, fluorogenic substrate, fluorescence; inhibition, % at 12.2 µM; 370,000 tested, 0.18% active; AID 720704; in the data active = inhibition above about 11%;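 also: 0% = median of compound wells on plate and 100% = full blocker control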
TbMetRS inhib = Trypanosoma brucei MetRS inhibition; purified T. brucei MetRS, ATP depletion, Kinase-Glo luminescence; 360,000 tested, 0.4% active; AID 624268; inhibition, % at 11.9 µM;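 active = inhibition above a per-plate cutoff of the control wells' mean inhibition plus 3 SD, cut at about 5.5% in these data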;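 also: 0% = DMSO wells median and 100% = median of wells with control inhibitor compound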
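Dosing: 11.9 µM compound single dose, 0.9% DMSO; Assay system: purified T. brucei MetRS enzyme; Measured by: Kinase-Glo luciferase luminescence reporting remaining unconsumed ATP; Schedule: 15 min plus 2 h at 25 °C.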
PLCgamma1 ctr = PLC-gamma1 inhibition, counter-screen for PLC-beta3 hits; shares compounds with PLCg1 inh; inhibition, % at 12.3 µM; AID 743258; purified PLC-gamma1, fluorogenic substrate, fluorescence; 3,300 tested, 3.1% active
PLCbeta3 conf = confirmation of human PLC-beta3 inhibitors. shares compounds with PLCg1 inh. purified PLC-beta3, fluorogenic substrate fluorescence. inhibition, % at 12.3 µM. 3,300 tested, 1% active; in the data active = inhibition above about 11%
Numbers without * were called inactive; i = inactive; / = no result given. Compounds with a hit are over-represented: about 1.9% of the library has one in this group of screens. Rule as the data show it, unless noted: active = inhibition above about 9.5%; inactive = the rest.

SMILES | PLCg1 inh | sPLA2-III inh | DAGLB inhibitor | PLC-beta3 inh | TbMetRS inhib | PLCgamma1 ctr | PLCbeta3 conf
O=[N+]([O-])c1ccccc1Nc1ccccc1[N+](=O)[O-] | 10* | 0 | 11 | 4 | 0 | 2 | 2
CC1CCN(c2c(NCc3ccc(C(=O)NCc4ccco4)cc3)c(=O)c2=O)CC1 | 0 | 2 | 0 | 3 | 0 | / | /
O=c1c2ccccc2nnn1Cc1ccco1 | -1 | 0 | / | -2 | / | / | /
Cc1c(/C=N/Nc2nc3ccccc3[nH]2)c2ccccc2n1C | -21 | 6 | 2 | -32 | 5 | / | /
O=C(Nc1ccccc1)C1CCN(C(=O)c2ccccc2)CC1 | 7 | 6 | 2 | 12* | 0 | -8 | -4
COc1ccc(NC(=O)CCN2CCCCCC2)cc1 | 11* | -4 | 6 | -1 | -2 | -3 | -3
O=C(C1CCCN(S(=O)(=O)c2ccccc2[N+](=O)[O-])C1)N1CCN(Cc2ccccc2)CC1 (stereo not given) | 1 | -4 | / | 1 | / | / | /
COC(=O)C(NC(=O)c1ccccc1C)(Nc1ncc(S(=O)(=O)c2ccc([N+](=O)[O-])cc2)s1)C(F)(F)F (stereo not given) | 12* | -42 | 5 | 9 | 0 | -1 | 0
CN(CC(=O)NCc1ccccc1)Cc1cccc(F)c1 | 11* | 12 | 1 | 5 | -1 | -6 | -3
Cc1ccc(NC2(C(N)=O)CCCC2)cc1 | 1 | 7 | -2 | 4 | 1 | / | /
O=C(NC1CCCCC1)C(c1ccc2ncccc2c1)N(Cc1ccc2c(c1)OCO2)C(=O)c1cccs1 (stereo not given) | 9.6* | 1 | 0 | 0 | 0 | -6 | -2
Cc1nn(-c2ccccc2)c(N)c1N=Nc1cccnc1 | 6 | 15 | 0 | 11* | 0 | 5 | 7
CCCCNC(=O)NC12CC3CC(CC(C3)C1)C2 | 3 | 3 | 1 | -2 | 0 | / | /
Cc1cc(Cl)c(S(=O)(=O)NC(C(=O)O)C(C)C)cc1OCC(=O)NC1CCCCC1 (stereo not given) | 4 | -4 | 0 | 1 | 0 | / | /
Cc1ccccc1NC(=O)Cc1nc(COC(=O)c2cc([N+](=O)[O-])ccc2NCCO)cs1 | 10* | -50 | -3 | 6 | 0 | -5 | -5
Cc1ccc(OCc2nc(C#N)c(NCCCn3ccnc3)o2)cc1 | 1 | -19 | -1 | -2 | 2 | / | /
COc1cccc(N(C)C(=O)[C@@H](C2CC2)[C@@H](O)c2ccc(Cl)cc2)c1 | 1 | -5 | / | 1 | / | / | /
COC(=O)[C@H](C(C)C)N1Cc2nnn(Cc3ccccc3)c2C=CS1(=O)=O | 1 | 3 | / | 2 | / | / | /
CNc1ccccc1/C(O)=C(\C#N)C(=O)NCc1cccc2ccccc12 | -5 | 6 | / | -6 | / | / | /
CCOC(=O)c1c(NC(=S)N2CCN(C)CC2)sc(C)c1-c1ccccc1 | 11* | -10 | -9 | -3 | 0 | -7 | -4
CC(c1ccccc1)n1cc(C(=O)NCCCN2CCCC2)nn1 (stereo not given) | 1 | 1 | / | -1 | / | / | /
CCOc1ccc(-c2cn[nH]c2N)cc1 | / | / | 4 | / | 0 | / | /
COc1ccc(C(=S)N2CCNCC2)cc1 | 1 | 4 | 0 | 4 | -1 | / | /
O=C(CN(Cc1ccc(F)cc1)S(=O)(=O)c1ccc(S(=O)(=O)N2CCOCC2)cc1)Nc1ccccc1 | 8 | -4 | 0 | 11* | -1 | -5 | -2
COc1ccc(C2CC(=O)C(c3ccccc3OC)=CN2Cc2ccccc2)cc1 (stereo not given) | -12 | -11 | / | -13 | / | / | /
SMILES | PLCg1 inh | sPLA2-III inh | DAGLB inhibitor | PLC-beta3 inh | TbMetRS inhib | PLCgamma1 ctr | PLCbeta3 conf
COc1ccc(-c2cn[nH]c2N)cc1 | 12* | 14 | 1 | 4 | -1 | -8 | -2
O=C(NCc1ccc2c(c1)OCO2)Nc1ccc(Cl)cc1 | -3 | -2 | -3 | -5 | 1 | / | /
COc1ccc(N2CCN(CCNC(=O)c3ccc(NC(=O)C4CCCO4)cc3)CC2)cc1 (stereo not given) | 11* | 6 | -5 | 5 | 0 | 4 | 2
C=CCNC(=O)N1CCCC(C(=O)c2cccc(OC(C)C)c2)C1 (stereo not given) | 11* | 0 | 0 | 1 | 0 | 3 | 1
COc1ccc(C(C)NCCC(c2ccc(OC(C)C)cc2)c2ccccc2OC)cc1 (stereo not given) | 16* | -5 | -6 | 0 | 0 | -1 | 0
O=c1[nH]c2cc([N+](=O)[O-])c(NCCO)c([N+](=O)[O-])c2[nH]1 | 1 | 5 | / | 1 | -1 | / | /
COc1ccc(NC(=O)CSc2nnc(-c3n[nH]c4c3CCC4)n2N)cc1OC | 0 | 2 | / | 4 | / | / | /
Cc1onc(-c2ccc(Cl)cc2)c1-c1ccn(S(=O)(=O)c2cccc(Cl)c2)n1 | 9.8* | 11 | / | -2 | / | 1 | -6
CCOC(=O)C1(CCc2ccccc2)CCN(C(=O)C(C)n2cncn2)CC1 (stereo not given) | 6 | 2 | 2 | 4 | 0 | / | /
CC12CCC(=O)N1C(C(=O)Nc1cccc(S(=O)(=O)N3CCCCCC3)c1)CS2 (stereo not given) | 10* | -12 | 1 | 4 | -1 | -4 | 3
C=CCNC(=S)NNC(=O)CCC(O)CCCCC (stereo not given) | 9 | 5 | -1 | 12* | 1 | -4 | -1
CCCCNCCOCCOc1ccc(Cl)cc1Br | 1 | -3 | 1 | 1 | 1 | / | /
O=C(NC(=S)Nc1ccc(Cc2ccncc2)cc1)c1ccccc1F | 15* | 5 | -3 | -4 | -1 | -4 | -4
CCOC(=O)N1CCN(CCC(=O)Nc2ccc(OC)cc2)CC1 | -1 | -2 | 0 | -1 | 0 | / | /
CCN(CC)C(=O)c1ncn2c1C(=O)NC[C@@H]2C | 0 | 11 | / | -4 | / | / | /
CC1CN(C(=O)C2CCCC2)C(C)CN1C(=O)C1CCCC1 (stereo not given) | 2 | 4 | -2 | 3 | 0 | / | /
NC(=O)C1(N2CCCCC2)CCN(S(=O)(=O)c2ccccc2)CC1 | 4 | 2 | -2 | -7 | 0 | / | /
CCCC(=O)NC(c1cccs1)c1cc(Cl)c2cccnc2c1O (stereo not given) | -12 | 13 | 16 | -10 | 0 | / | /
COC(=O)[C@]12C[C@H](CC(=O)NCCCN3CCCC3=O)C(=O)N(CCc3ccc(OC)c(OC)c3)C1=C[C@H](C(C)(C)C)O[C@@H]2C | 5 | 5 | / | 0 | / | / | /
CCCCN1CC(COc2ccc(OC)cc2)OCCS1(=O)=O (stereo not given) | 2 | -6 | / | 3 | / | / | /
COc1cc(Cl)cc(C(c2c(C(=O)O)[nH]c3ccccc23)c2c(C(=O)O)[nH]c3ccccc23)c1O | 11* | -138 | 15 | -9 | 1 | 8 | -13
O=C(CSc1nc2c(c(C(F)(F)F)n1)CCc1ccccc1-2)NCc1ccc(F)cc1 | 13* | 6 | -1 | 13* | -1 | -8 | -2
